Measured values from ChEMBL document CHEMBL5344415, “Synthesis and Characterization of Phenylalanine Amides Active against Mycobacterium abscessus and Other Mycobacteria” (J Med Chem, 2023).
Converted amounts (≈) assume the structure as drawn.

What was measured:
[1] = system: Mycolicibacterium smegmatis; assay: Antibacterial activity against Mycobacterium smegmatis mc2 155 expressing tomato RFP assessed as bacterial growth inhibition incubated for 3 days in 7H9 medium by RFP fluorescence based broth microdilution method; format: functional; details: mc2 155, 72 h, time 3 day
Outline: (§1)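 Broth microdilution in 7H9 with 10 % ADS and 0.05 % Tween 80. Twofold nine-point dilution series. Inoculum 5 x 10⁵ cells/mL taken from a mid-log preculture. Incubation at 37 °C, 3 days for M. smegmatis and M. abscessus, 5 days for M. intracellulare. Read-out by RFP fluorescence (ex 544/em 590 nm). Controls were 1 % DMSO and 100 μM amikacin. MIC₉₀ from duplicates, averaged.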

[2] = system: Mycobacterium tuberculosis; assay: Antibacterial activity against Mycobacterium tuberculosis H37Rv ATCC 27294 assessed as bacterial growth inhibition incubated for 7 days in 7H9 medium by optical density based microplate reader analysis; format: functional; details: H37Rv ATCC 27294, 168 h, time 7 day
Outline: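 Compounds serially diluted in flat-bottom 96-well plates. Mid-log culture mixed in to a final OD₆₀₀ of 0.05. Sealed plates incubated in humidified boxes at 37 °C for 7 days with shaking at 80 rpm. Turbidity read at 600 nm. MIC₉₀ taken from dose–response curves. Two biological replicates, averaged.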

[3] = system: Mycobacteroides abscessus; assay: Antibacterial activity against Mycobacterium abscessus ATCC 19977 expressing tomato RFP assessed as bacterial growth inhibition incubated for 3 days in 7H9 medium by RFP fluorescence based broth microdilution method; format: functional; details: ATCC 19977, 72 h, time 3 day; outline: as §1
[4] = system: Mycobacteroides abscessus; assay: Antibacterial activity against Mycobacterium abscessus ATCC 19977 expressing tomato RFP assessed as bacterial growth inhibition incubated for 3 days in MHII medium by RFP fluorescence based broth microdilution method; format: functional; details: ATCC 19977, 72 h, time 3 day
Outline: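 Broth microdilution in MHII broth with 0.05 % Tween 80, against the RFP-expressing strain. Twofold nine-point dilution series. Inoculum 5 x 10⁵ cells/mL from a mid-log preculture. Incubated 3 days at 37 °C. Read-out by RFP fluorescence (ex 544/em 590 nm). Controls were 1 % DMSO and 100 μM amikacin. MIC₉₀ from duplicates, averaged.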

[5] = system: Mycobacterium intracellulare; assay: Antibacterial activity against Mycobacterium intracellulare ATCC 35761 expressing tomato RFP assessed as bacterial growth inhibition incubated for 5 days in 7H9 medium by RFP fluorescence based broth microdilution method; format: functional; details: ATCC 35761, 120 h, time 5 day; outline: as §1
[6] = system: Mycobacteroides abscessus; assay: Antibacterial activity against Mycobacterium abscessus Bamboo harboring inactive clarithromycin-sensitive erm41 C28 sequevar assessed as bacterial growth inhibition incubated for 3 days in 7H9 medium by optical density based method; format: functional; details: 72 h, time 3 day
[7] = system: Mycobacteroides abscessus; assay: Antibacterial activity against Mycobacterium abscessus ATCC 19977 expressing tomato RFP infected in human THP-1 cells assessed as bacterial growth inhibition incubated for 4 days in RPMI medium by RFP fluorescence based assay; format: functional; details: ATCC 19977, 96 h, time 4 day
Outline: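 RFP M. abscessus washed, moved into RPMI, filtered through 5 µm and opsonised with 10 % human serum for 30 min. THP-1 cells infected at MOI 5:1 with PMA 40 ng/mL for 4 h at 37 °C, then washed. Infected cells (1x10⁵/well) given a ten-point twofold series. Incubated 4 days at 37 °C, 5 % CO₂. Cells PFA-fixed and DAPI-stained. RFP quantified by imaging. Controls were DMSO and 1.5 µM bedaquiline. Duplicate.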

[8] = system: A-375; assay: Cytotoxicity against human A-375 cells assessed as reduction in cell viability incubated for 72 hrs by SRB assay; format: toxicity, cell-based
[9] = system: HT-29; assay: Cytotoxicity against human HT-29 cells assessed as reduction in cell viability incubated for 72 hrs by SRB assay; format: toxicity, cell-based
[10] = system: MCF7; assay: Cytotoxicity against human MCF7 cells assessed as reduction in cell viability incubated for 72 hrs by SRB assay; format: toxicity, cell-based
[11] = system: A2780; assay: Cytotoxicity against human A2780 cells assessed as reduction in cell viability incubated for 72 hrs by SRB assay; format: toxicity, cell-based
[12] = Cytotoxicity against mouse NIH3T3 cells assessed as reduction in cell viability incubated for 72 hrs by SRB assay; format: toxicity, cell-based; details: mouse, NIH3T3 cells
[13] = system: HeLa; assay: Cytotoxicity against human HeLa cells assessed as reduction in cell viability incubated for 72 hrs by SRB assay; format: toxicity, cell-based
[14] = Kinetic solubility of compound in PBS at 0.78 to 500 uM measured immediately by nephelometric method; format: physicochemical; details: buffer, dose 0.78-500 µM
Outline: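 DMSO stocks prediluted in DMSO, then diluted 1:50 into PBS (2 % DMSO final) and read immediately by nephelometry at 0.78–500 μM; blank-corrected data fitted by segmental regression; quadruplicates from one stock.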

Compound | MIC90 [1] [µM] | MIC90 [2] [µM] | MIC90 [3] [µM] | MIC90 [4] [µM] | MIC90 [5] [µM] | MIC50 [6] [µM] | MIC90 [6] [µM] | MIC50 [7] [µM] | MIC90 [7] [µM] | EC50 [8] [µM] | EC50 [9] [µM] | EC50 [10] [µM] | EC50 [11] [µM] | EC50 at 72 h [12] [µM] | EC50 [13] [µM] | Kinetic_solubility [14] [µM]
O=C(N[C@H](Cc1ccccc1)C(=O)Nc1cc(F)ccc1N1CCSCC1)c1cccs1 | 3.13 (≈ 1.47 µg/mL) | 1.56 (≈ 0.733 µg/mL) | 25 (≈ 11.7 µg/mL) | 50 (≈ 23.5 µg/mL) | 0.78 (≈ 0.366 µg/mL) | 1.4 (≈ 0.657 µg/mL) | 14 (≈ 6.57 µg/mL) | 3.13 (≈ 1.47 µg/mL) | > 100 | > 30 | > 30 | > 30 | > 30 | > 30 | > 30 | 37
O=C(N[C@H](Cc1ccccc1)C(=O)Nc1ccccc1C1CCSCC1)c1cccs1 | 6.25 (≈ 2.82 µg/mL) | > 25 | 50 (≈ 22.5 µg/mL) | 100 (≈ 45.1 µg/mL) | 6.25 (≈ 2.82 µg/mL) | 21 (≈ 9.46 µg/mL) | 44 (≈ 19.8 µg/mL) | > 100 | > 100 | > 30 | > 30 | > 30 | > 30 | > 30 | > 30 | 39
O=C(N[C@H](Cc1ccccc1)C(=O)Nc1cc(F)ccc1N1CC[S+]([O-])CC1)c1cccs1 | 1.56 (≈ 0.758 µg/mL) | 0.4 (≈ 0.194 µg/mL) | 1.56 (≈ 0.758 µg/mL) | 3.13 (≈ 1.52 µg/mL) | 0.05 (≈ 0.0243 µg/mL) | 0.28 (≈ 0.136 µg/mL) | 1.9 (≈ 0.923 µg/mL) | 0.78 (≈ 0.379 µg/mL) | 25 (≈ 12.1 µg/mL) | > 30 | > 30 | > 30 | > 30 | > 30 | > 30 | 131
O=C(N[C@H](Cc1ccc(O)cc1)C(=O)Nc1cc(F)ccc1N1CCSCC1)c1cccs1 | 12.5 (≈ 6.07 µg/mL) | 0.78 (≈ 0.379 µg/mL) | 12.5 (≈ 6.07 µg/mL) |  | 0.1 (≈ 0.0486 µg/mL) | 1.6 (≈ 0.777 µg/mL) | 15 (≈ 7.28 µg/mL) | 12.5 (≈ 6.07 µg/mL) | 50 (≈ 24.3 µg/mL) | > 30 | > 30 | > 30 | > 30 | > 30 | > 30 | 78
O=C(N[C@H](Cc1ccsc1)C(=O)Nc1ccccc1N1CC[S+]([O-])CC1)c1cccs1 | 3.13 (≈ 1.48 µg/mL) | 6.25 (≈ 2.96 µg/mL) | 6.25 (≈ 2.96 µg/mL) | 12.5 (≈ 5.92 µg/mL) | 0.2 (≈ 0.0947 µg/mL) | 3.4 (≈ 1.61 µg/mL) | 15 (≈ 7.1 µg/mL) | 12.5 (≈ 5.92 µg/mL) | 100 (≈ 47.4 µg/mL) | > 30 | > 30 | > 30 | > 30 | > 30 | > 30 | 74
O=C(N[C@H](Cc1ccc(O)cc1)C(=O)Nc1cc(F)ccc1N1CCSCC1)c1ccccc1F | 6.25 (≈ 3.11 µg/mL) | 1.56 (≈ 0.776 µg/mL) |  | 50 (≈ 24.9 µg/mL) | 0.2 (≈ 0.0995 µg/mL) | 1.7 (≈ 0.846 µg/mL) | 15 (≈ 7.46 µg/mL) | 6.25 (≈ 3.11 µg/mL) | 25 (≈ 12.4 µg/mL) | > 30 | > 30 | > 30 | > 30 | > 30 | > 30 | 58
O=C(N[C@H](Cc1ccc(O)cc1)C(=O)Nc1cc(F)ccc1N1CCS(=O)(=O)CC1)c1cccs1 | 6.25 (≈ 3.24 µg/mL) | 0.78 (≈ 0.404 µg/mL) | 6.25 (≈ 3.24 µg/mL) | 3.13 (≈ 1.62 µg/mL) | 0.05 (≈ 0.0259 µg/mL) | 0.4 (≈ 0.207 µg/mL) | 9 (≈ 4.66 µg/mL) | 6.25 (≈ 3.24 µg/mL) | 25 (≈ 12.9 µg/mL) | > 30 | 29.8 | > 30 | 29.7 | > 30 | > 30 | 170
O=C(N[C@H](Cc1ccsc1)C(=O)Nc1ccccc1N1CCOCC1)c1cccs1 | 1.56 (≈ 0.689 µg/mL) | 3.13 (≈ 1.38 µg/mL) | 12.5 (≈ 5.52 µg/mL) | 12.5 (≈ 5.52 µg/mL) | 1.56 (≈ 0.689 µg/mL) | 2.3 (≈ 1.02 µg/mL) | 7 (≈ 3.09 µg/mL) | 12.5 (≈ 5.52 µg/mL) | 50 (≈ 22.1 µg/mL) | > 30 | > 30 | > 30 | > 30 | > 30 | > 30 | 30
O=C(N[C@H](Cc1ccccc1)C(=O)Nc1cc(F)ccc1N1CC[S+]([O-])CC1)c1ccccc1F | 1.56 (≈ 0.776 µg/mL) | 0.78 (≈ 0.388 µg/mL) | 3.31 (≈ 1.65 µg/mL) | 3.13 (≈ 1.56 µg/mL) | 0.2 (≈ 0.0995 µg/mL) | 0.52 (≈ 0.259 µg/mL) | 2 (≈ 0.995 µg/mL) | 0.39 (≈ 0.194 µg/mL) | 12.5 (≈ 6.22 µg/mL) | > 30 | > 30 | > 30 | > 30 | > 30 | > 30 | 184
O=C(N[C@H](Cc1cccs1)C(=O)Nc1ccccc1N1CCOCC1)c1ccccc1F | 1.56 (≈ 0.708 µg/mL) | 3.13 (≈ 1.42 µg/mL) | 6.25 (≈ 2.83 µg/mL) | 12.5 (≈ 5.67 µg/mL) | 0.78 (≈ 0.354 µg/mL) | 2 (≈ 0.907 µg/mL) | 7 (≈ 3.17 µg/mL) | 6.25 (≈ 2.83 µg/mL) | 25 (≈ 11.3 µg/mL) | > 30 | > 30 | > 30 | > 30 | > 30 | > 30 | 39
